Hits are enriched below; roughly 2.7% of the tested compounds scored in any of these assays.
RAM network inh – inhibitors of the yeast RAM network, primary screen, dse1pr::URA3 reporter, 5-FOA selection | S. cerevisiae dse1pr::URA3 reporter, 5-FOA growth OD615, 2 d; analog-sensitive cbk1-as2 kinase mutant strain | inhibition, % at 50 µM | actives 1.8% (n = 190,000);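 active = inhibition above a set limit, 3 SD over mean compound inhibition, cut at about 8.4% in these data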;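 also: 0% = DMSO-only wells with no growth and 100% = 10 µM 1-NA-PP1 full growth; inhibition rescues growth on 5-FOA so higher OD means more RAM inhibition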
SDO1 yeast rescue – growth rescue of sdo1-depleted yeast, primary screen, S. cerevisiae, bone marrow failure model; S. cerevisiae sdo1-depleted JHY4D growth rescue, OD600 30 h; active compounds read high; pdr5 snq2 efflux-pump mutant strain; z-score at 10 µM; actives 0.21% (n = 140,000);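 active = z-score above 3 at both the 24 hr and the 30 hr optical density reads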;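 also: z-score against mean and SD of all compound wells on the same plate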
BB579 growth dn – growth inhibitors of yeast BB579 in restrictive medium, primary screen, yeast lifespan-shortening project, S. cerevisiae. actives 0.51% (n = 140,000). inhibition, % at 10 µM. OD615, 48 h;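 active = inhibition above a set limit, 3 SD over the mean compound inhibition, cut at about 44% in these data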
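Detection: OD615 turbidity measurement; Material: Saccharomyces cerevisiae DeaD strain BB579, replicative lifespan model yeast; Timing: 48 h exposure, 30 °C; Doses: single 10 µM dose; Medium: CSMM-D restrictive synthetic medium containing dextrose (glucose); Controls: amphotericin B at 10 µg/mL as positive control.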
Yeast lifespan up – compounds extending yeast replicative lifespan, primary screen, S. cerevisiae, OD615; S. cerevisiae growth with nicotinamide; deaD strain in restrictive glucose medium; inhibition of the nicotinamide effect, % at 10 µM; actives 0.68% (n = 130,000);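 active = inhibition above a set limit, placed 3 SD over the median of all compounds, cut at about 26% in these data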;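 also: 0% = nicotinamide-treated wells and 100% = cells grown without nicotinamide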
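Assay system: engineered S. cerevisiae DeaD replicative-lifespan strain, galactose-grown log-phase cells; Buffer or medium: CSMM-D glucose medium, restrictive; Probe or stimulus: nicotinamide 1.5 mM; Compound: single dose 10 µM compound, 0.25% DMSO; Schedule: 4 h preincubation then 48 h treatment at 30 °C; Technique: OD615 measurement.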
Starred values were filed as active, the others as inactive; . = no result given.

SMILES	RAM network inh	SDO1 yeast rescue	BB579 growth dn	Yeast lifespan up
O=C(CCCCCn1c(SCC(=O)c2ccccc2)nc2ccccc2c1=O)NCc1ccco1	8	-0.37	-70	6
Cc1ccc(S(=O)(=O)Nc2ccc(SC(F)F)cc2)c(C)c1	5	-1	61*	-3
OC(CN1CCN(c2ccccn2)CC1)Cn1c2ccc(Cl)cc2c2cc(Cl)ccc21 (stereo not drawn)	-1	-1.9	99*	-27
CCOC(=O)c1c(-c2ccco2)csc1NC(=O)CSc1nnc(N)s1	10*	-0.8	-29	-14
Cc1ccc(C(=O)NC(C#N)=C(Cl)Cl)cc1	1	.	.	.
CCn1c(SCC(=O)Nc2nc3ccc(C)cc3s2)nc2c(c1=O)SC(C)C2 (stereo not drawn)	10*	-1.1	-64	21
O=C(COC(=O)CCCOc1ccc(Cl)cc1Cl)Nc1cccc(Cl)c1	11*	-1.1	24	-4
Cc1ccc(C(=O)Nc2ccc(C(=O)N3CCCCC3C)cc2)cc1 (stereo not drawn)	0	.	.	.
COc1cc(/C=N/N(C)c2ccccc2)cc(Cl)c1O	-2	-3.4	100*	-13
CCC(C(=O)OCC(=O)Nc1ccc(Cl)c(S(=O)(=O)N(C)C)c1)c1ccccc1 (stereo not drawn)	10*	-0.03	6	0
CC(C)NC(=O)CSc1nc(N)c(-c2ccccc2)c(=O)[nH]1	2	.	.	.
Cc1ccc(/C=C/c2nc3ccccc3c(=O)n2CCc2ccccc2)cc1	10*	-0.66	-37	1
O=C(NC(=S)N1CCc2ccccc21)c1ccc(Br)o1	-1	.	.	.
Cc1ccc(-n2nnnc2SCCNS(=O)(=O)c2ccccc2)cc1C	9.9*	-0.62	-26	-9
COc1ccc(OC)c(NC(=O)c2cc3c(Cl)nc4ccccc4c3s2)c1	9.9*	-0.97	-31	5
COC(=O)CCS(=O)(=O)c1nc(-c2ccccc2)cc(C(F)(F)F)n1	-1	-0.32	-8	77*
CC(=O)c1ccc(NC(=O)COC(=O)CCC(=O)c2cccs2)cc1	2	0.2	-31	-5
CCCNC(=O)CS(=O)(=O)Cc1nc(-c2cccc(OC)c2)oc1C	0	1.2	-62	-7
Cn1c(CCNC(=O)c2ccc(Cl)c(Cl)c2)nnc1SCc1ccc(Cl)c(Cl)c1	8.8*	-1.5	-73	4
COc1cc(/C=C/C(=O)OCC(=O)Nc2ccc(S(=O)(=O)N3CCCC3)cc2)ccc1O	6	1	-32	2
CCCOP(=O)(OCCC)C(Nc1cccc(C(F)(F)F)c1)c1ccc(C)cc1 (stereo not drawn)	10*	-1	-45	-3
COc1cc(OC)cc(C(=O)NC(=S)NNC(=O)c2cnccn2)c1	0	-1.3	29	23
COc1ccc(-c2cc(C(F)(F)F)nc(SCCC(=O)Nc3cc(C)on3)n2)cc1	3	-0.03	-24	-2
Cc1ccccc1COC(=O)c1nn(-c2ccccc2)nc1N	9.4*	.	.	.
CCOc1ccc(N(CC(=O)Nc2ccccc2C(=O)NC(C)CC)S(C)(=O)=O)cc1 (stereo not drawn)	0	1	-27	2
SMILES	RAM network inh	SDO1 yeast rescue	BB579 growth dn	Yeast lifespan up
COc1cc(/C=N/Nc2nc(C)nc3c2cnn3-c2ccccc2)ccc1O	0	.	.	.
COc1ccc(-c2nc(CSCC(=O)NCc3ccc4c(c3)OCO4)c(C)o2)cc1OC	0	-0.22	4	-6
COc1cc(NC(=O)CSc2nccc(C)n2)c(C(=O)O)cc1OC	4	-0.25	-27	-2
O=C(Nc1ccc(F)c(Cl)c1)c1ccc2c(=O)n3c(nc2c1)CCCCC3	3	-3.2	-17	-6
COc1ccc2sc3ccccc3c(=O)c2c1	4	-0.98	22	-27
C/C=C/Cn1c(N2CCCCCC2)nc2c1c(=O)[nH]c(=O)n2C	0	-0.04	6	137*
CCCC(=O)C1=C(O)C(C(=O)OC)C(C)(C)CC1=Nc1ccc(N)cc1 (stereo not drawn)	3	0.13	-7	-1
CN1CCN(CCc2cn3ncc(C#N)c3nc2-c2ccc(F)cc2)CC1	11*	.	.	.
CCSC1=N/C(=C\c2cccc(F)c2)C(=O)S1	-2	-0.14	-34	4
CCN(c1ccccc1)S(=O)(=O)c1ccc(OC)c(NC(=O)Cn2cnc3c2c(=O)n(C)c(=O)n3C)c1	3	.	.	.
CCOc1ccc(NS(=O)(=O)c2cnc(Cl)c(Cl)c2)cc1	-1	-1.7	-66	2
CCOC(=O)Cn1nnnc1C(CC)N(Cc1cccs1)Cc1cc2ccc(OC)cc2[nH]c1=O (stereo not drawn)	9.6*	-0.04	-35	0
COC(=O)c1cccc(NC(=S)NCc2ccc(F)cc2)c1	4	.	.	.
O=C(Cn1c(-c2cscn2)nc2ccccc21)Nc1ccc2ccccc2c1	11*	-1.4	-40	-16
Cc1ccc(OCC(=O)N2N=C(C(F)(F)F)CC2(O)C(C)(C)C)cc1C (stereo not drawn)	0	-2.1	-19	3
CCCCCN1C(=O)Cn2c(nc3ccccc3c2=O)C1C (stereo not drawn)	0	.	.	.
O=C(Nc1scc(-c2ccccc2)c1C(=O)O)c1ccco1	2	1.7	-2	42*
CCOC(=O)/C(=N\Nc1ccccc1Cl)N1CCN(Cc2ccccc2)CC1	-2	-1.6	59*	-8
Cc1cc[n+](CC(=O)c2cc3ccccc3oc2=O)cc1	0	0.58	-2	29*
Cc1ccc(-c2cc(-c3cccc(F)c3)n[nH]2)c(O)c1	3	-1.7	-11	-10
Cc1cc(C)c(C(=O)COC(=O)CCNS(=O)(=O)c2c(Cl)cccc2Cl)cc1C	10*	-0.58	-15	5
COc1ccc(/C=N/NC(=S)Nc2ccccc2)cc1	-1	.	.	.
Cc1ccnc(N=Cc2c(O)ccc3oc4c(c23)CCCC4)c1	0	-0.32	-54	45*
CC1=NOC(=O)/C1=C\c1ccc(-c2ccc(Cl)cc2Cl)o1	0	-0.89	45*	5
CNCc1ccccc1Sc1ccc(O)c(O)c1	-1	1.1	-40	5
SMILES	RAM network inh	SDO1 yeast rescue	BB579 growth dn	Yeast lifespan up
Cc1nn(C)c(C(=O)NNC(=O)Nc2cccc(C(F)(F)F)c2)c1Cl	1	.	.	.
COC(=O)c1ccccc1NC(=O)CN1CCC(C)CC1	0	.	.	.
CCCC1Cc2c(sc(N)c2C#N)CO1 (stereo not drawn)	1	.	.	.
Cc1ccc(CN(Cc2ccco2)S(=O)(=O)c2ccc(S(=O)(=O)NCC3CCCO3)cc2)cc1 (stereo not drawn)	9.3*	-1.1	-50	6
O=C(Nc1cccc(Cl)c1)c1ccc2c(=O)n3c(nc2c1)CCCCC3	-1	-2.2	-39	59*
O=Cc1ccccc1OCc1nnsc1Cl	1	.	.	.
O=C(CSCCN1C(=O)c2ccccc2C1=O)Nc1ccc2ccccc2c1	9.2*	-0.7	-9	4
Cc1cc(-c2ccccc2)nc(SCC(=O)c2cccc([N+](=O)[O-])c2)n1	11*	-0.9	-11	-25
Cc1ccc(N/N=C/c2cccnc2)cc1	0	-0.65	92*	-8

High-throughput results deposited in PubChem by several laboratories.
